ChEMBL document CHEMBL4689842, “EUbOPEN Chemogenomics Library wave 1” (2021)

Columns and labels:
Type in all cases: toxicity, cell-based
U2OS [1] = test: Multiplex assay against U2OS; details: human
Outline: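 Live cells carried four stains from seeding: Hoechst33342, BioTracker Green Microtubule Cytoskeleton Dye, MitoTracker Red and Annexin V Alexa Fluor 680. They were imaged on a CQ1 microscope at 37°C and 5% CO2 after compound addition. Using CellPathfinder machine-learning gating, cells were split into Hoechst high-intensity objects or normal cells, normal cells into healthy, pyknosed or fragmented nuclei, and pyknosed cells into mitotic or apoptotic; tubulin, mitochondrial-mass and membrane-permeability phenotypes are per cents of healthy-nucleus cells.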

Fibroblast = test: Incucyte cell viability with human fibroblast; details: 10 µM, compound concentration 10 uM; also: filed as whole numbers so only -1 and 0 and 1 occur
U2OS [2] = test: Incucyte cell viability with U2OS; details: human, 10 µM, compound concentration 10 uM; also: filed as whole numbers so only -1 and 0 and 1 occur
HEK-293T = test: Incucyte cell viability with HEK293T; details: human, 10 µM, compound concentration 10 uM; also: filed as whole numbers so only -1 and 0 and 1 occur
[3] = 12 h, 1 µM, compound concentration 1 uM, replicate 1
[4] = 12 h, 1 µM, compound concentration 1 uM, replicate 2
[5] = 12 h, 10 µM, compound concentration 10 uM, replicate 1
[6] = 12 h, 10 µM, compound concentration 10 uM, replicate 2
[7] = 24 h, 1 µM, compound concentration 1 uM, replicate 1
[8] = 24 h, 1 µM, compound concentration 1 uM, replicate 2
[9] = 24 h, 10 µM, compound concentration 10 uM, replicate 1
[10] = 24 h, 10 µM, compound concentration 10 uM, replicate 2
[11] = 48 h, 1 µM, compound concentration 1 uM, replicate 1
[12] = 48 h, 1 µM, compound concentration 1 uM, replicate 2
[13] = 48 h, 10 µM, compound concentration 10 uM, replicate 1
[14] = 48 h, 10 µM, compound concentration 10 uM, replicate 2
[15] = 6 h, replicate number 1, timepoint 6 hours
[16] = 12 h, replicate number 1, timepoint 12 hours
[17] = 18 h, replicate number 1, timepoint 18 hours
[18] = 24 h, replicate number 1, timepoint 24 hours

Cl.NC[C@@H]1O[C@H](C23CC4CC(CC(C4)C2)C3)Cc2c1ccc(O)c2O
Population Apoptotic (%) (U2OS [1]; [3]): 60%
Population Fragmented Nuclei (%) (U2OS [1]; [3]): 10%
Population Healthy Nuclei (%) (U2OS [1]; [3]): 80%
Population Hoechst High Intensity Objects (%) (U2OS [1]; [3]): 7%
Population Membrane Permeable-Phenotype (%) (U2OS [1]; [3]): 5%
Population Mitochondria Different-Phenotype (%) (U2OS [1]; [3]): 11%
Population Mitotic Cells (%) (U2OS [1]; [3]): 40%
Population Normal (%) (U2OS [1]; [3]): 92%
Population Pyknosed Nuclei (%) (U2OS [1]; [3]): 9%
Population Tubulin-Different-Phenotype (%) (U2OS [1]; [3]): 6%
Total Cell Count (U2OS [1]; [3]): 116
Population Apoptotic (%) (U2OS [1]; [4]): 0%
Population Fragmented Nuclei (%) (U2OS [1]; [4]): 6%
Population Healthy Nuclei (%) (U2OS [1]; [4]): 91%
Population Hoechst High Intensity Objects (%) (U2OS [1]; [4]): 3%
Population Membrane Permeable-Phenotype (%) (U2OS [1]; [4]): 2%
Population Mitochondria Different-Phenotype (%) (U2OS [1]; [4]): 9%
Population Mitotic Cells (%) (U2OS [1]; [4]): 100%
Population Normal (%) (U2OS [1]; [4]): 96%
Population Pyknosed Nuclei (%) (U2OS [1]; [4]): 2%
Population Tubulin-Different-Phenotype (%) (U2OS [1]; [4]): 10%
Total Cell Count (U2OS [1]; [4]): 95
Population Apoptotic (%) (U2OS [1]; [5]): 37%
Population Fragmented Nuclei (%) (U2OS [1]; [5]): 31%
Population Healthy Nuclei (%) (U2OS [1]; [5]): 36%
Population Hoechst High Intensity Objects (%) (U2OS [1]; [5]): 8%
Population Membrane Permeable-Phenotype (%) (U2OS [1]; [5]): 3%
Population Mitochondria Different-Phenotype (%) (U2OS [1]; [5]): 13%
Population Mitotic Cells (%) (U2OS [1]; [5]): 62%
Population Normal (%) (U2OS [1]; [5]): 92%
Population Pyknosed Nuclei (%) (U2OS [1]; [5]): 31%
Population Tubulin-Different-Phenotype (%) (U2OS [1]; [5]): 5%
Total Cell Count (U2OS [1]; [5]): 150
Population Apoptotic (%) (U2OS [1]; [6]): 52%
Population Fragmented Nuclei (%) (U2OS [1]; [6]): 39%
Population Healthy Nuclei (%) (U2OS [1]; [6]): 32%
Population Hoechst High Intensity Objects (%) (U2OS [1]; [6]): 10%
Population Membrane Permeable-Phenotype (%) (U2OS [1]; [6]): 9%
Population Mitochondria Different-Phenotype (%) (U2OS [1]; [6]): 22%
Population Mitotic Cells (%) (U2OS [1]; [6]): 47%
Population Normal (%) (U2OS [1]; [6]): 89%
Population Pyknosed Nuclei (%) (U2OS [1]; [6]): 27%
Population Tubulin-Different-Phenotype (%) (U2OS [1]; [6]): 27%
Total Cell Count (U2OS [1]; [6]): 76
Population Apoptotic (%) (U2OS [1]; [7]): 46%
Population Fragmented Nuclei (%) (U2OS [1]; [7]): 11%
Population Healthy Nuclei (%) (U2OS [1]; [7]): 79%
Population Hoechst High Intensity Objects (%) (U2OS [1]; [7]): 7%
Population Membrane Permeable-Phenotype (%) (U2OS [1]; [7]): 2%
Population Mitochondria Different-Phenotype (%) (U2OS [1]; [7]): 3%
Population Mitotic Cells (%) (U2OS [1]; [7]): 53%
Population Normal (%) (U2OS [1]; [7]): 92%
Population Pyknosed Nuclei (%) (U2OS [1]; [7]): 9%
Population Tubulin-Different-Phenotype (%) (U2OS [1]; [7]): 9%
Total Cell Count (U2OS [1]; [7]): 146
Population Apoptotic (%) (U2OS [1]; [8]): 42%
Population Fragmented Nuclei (%) (U2OS [1]; [8]): 8%
Population Healthy Nuclei (%) (U2OS [1]; [8]): 85%
Population Hoechst High Intensity Objects (%) (U2OS [1]; [8]): 2%
Population Membrane Permeable-Phenotype (%) (U2OS [1]; [8]): 5%
Population Mitochondria Different-Phenotype (%) (U2OS [1]; [8]): 10%
Population Mitotic Cells (%) (U2OS [1]; [8]): 57%
Population Normal (%) (U2OS [1]; [8]): 97%
Population Pyknosed Nuclei (%) (U2OS [1]; [8]): 6%
Population Tubulin-Different-Phenotype (%) (U2OS [1]; [8]): 12%
Total Cell Count (U2OS [1]; [8]): 114
Population Apoptotic (%) (U2OS [1]; [9]): 76%
Population Fragmented Nuclei (%) (U2OS [1]; [9]): 38%
Population Healthy Nuclei (%) (U2OS [1]; [9]): 33%
Population Hoechst High Intensity Objects (%) (U2OS [1]; [9]): 6%
Population Membrane Permeable-Phenotype (%) (U2OS [1]; [9]): 7%
Population Mitochondria Different-Phenotype (%) (U2OS [1]; [9]): 7%
Population Mitotic Cells (%) (U2OS [1]; [9]): 23%
Population Normal (%) (U2OS [1]; [9]): 93%
Population Pyknosed Nuclei (%) (U2OS [1]; [9]): 27%
Population Tubulin-Different-Phenotype (%) (U2OS [1]; [9]): 17%
Total Cell Count (U2OS [1]; [9]): 161
Population Apoptotic (%) (U2OS [1]; [10]): 92%
Population Fragmented Nuclei (%) (U2OS [1]; [10]): 50%
Population Healthy Nuclei (%) (U2OS [1]; [10]): 29%
Population Hoechst High Intensity Objects (%) (U2OS [1]; [10]): 18%
Population Membrane Permeable-Phenotype (%) (U2OS [1]; [10]): 26%
Population Mitochondria Different-Phenotype (%) (U2OS [1]; [10]): 26%
Population Mitotic Cells (%) (U2OS [1]; [10]): 7%
Population Normal (%) (U2OS [1]; [10]): 81%
Population Pyknosed Nuclei (%) (U2OS [1]; [10]): 20%
Population Tubulin-Different-Phenotype (%) (U2OS [1]; [10]): 26%
Total Cell Count (U2OS [1]; [10]): 80
Population Apoptotic (%) (U2OS [1]; [11]): 33%
Population Fragmented Nuclei (%) (U2OS [1]; [11]): 8%
Population Hoechst High Intensity Objects (%) (U2OS [1]; [11]): 6%
Population Membrane Permeable-Phenotype (%) (U2OS [1]; [11]): 0%
Population Mitochondria Different-Phenotype (%) (U2OS [1]; [11]): 14%
Population Mitotic Cells (%) (U2OS [1]; [11]): 66%
Population Normal (%) (U2OS [1]; [11]): 93%
Population Pyknosed Nuclei (%) (U2OS [1]; [11]): 9%
Population Tubulin-Different-Phenotype (%) (U2OS [1]; [11]): 12%
Total Cell Count (U2OS [1]; [11]): 198
Population Apoptotic (%) (U2OS [1]; [12]): 57%
Population Fragmented Nuclei (%) (U2OS [1]; [12]): 11%
Population Healthy Nuclei (%) (U2OS [1]; [12]): 82%
Population Hoechst High Intensity Objects (%) (U2OS [1]; [12]): 3%
Population Membrane Permeable-Phenotype (%) (U2OS [1]; [12]): 3%
Population Mitochondria Different-Phenotype (%) (U2OS [1]; [12]): 21%
Population Mitotic Cells (%) (U2OS [1]; [12]): 42%
Population Normal (%) (U2OS [1]; [12]): 96%
Population Pyknosed Nuclei (%) (U2OS [1]; [12]): 5%
Population Tubulin-Different-Phenotype (%) (U2OS [1]; [12]): 13%
Total Cell Count (U2OS [1]; [12]): 127
Population Apoptotic (%) (U2OS [1]; [13]): 84%
Population Fragmented Nuclei (%) (U2OS [1]; [13]): 33%
Population Healthy Nuclei (%) (U2OS [1]; [13]): 33%
Population Hoechst High Intensity Objects (%) (U2OS [1]; [13]): 13%
Population Membrane Permeable-Phenotype (%) (U2OS [1]; [13]): 20%
Population Mitochondria Different-Phenotype (%) (U2OS [1]; [13]): 16%
Population Mitotic Cells (%) (U2OS [1]; [13]): 16%
Population Normal (%) (U2OS [1]; [13]): 86%
Population Pyknosed Nuclei (%) (U2OS [1]; [13]): 32%
Population Tubulin-Different-Phenotype (%) (U2OS [1]; [13]): 37%
Total Cell Count (U2OS [1]; [13]): 180
Population Apoptotic (%) (U2OS [1]; [14]): 91%
Population Fragmented Nuclei (%) (U2OS [1]; [14]): 50%
Population Healthy Nuclei (%) (U2OS [1]; [14]): 27%
Population Hoechst High Intensity Objects (%) (U2OS [1]; [14]): 34%
Population Membrane Permeable-Phenotype (%) (U2OS [1]; [14]): 80%
Population Mitochondria Different-Phenotype (%) (U2OS [1]; [14]): 53%
Population Mitotic Cells (%) (U2OS [1]; [14]): 8%
Population Normal (%) (U2OS [1]; [14]): 65%
Population Pyknosed Nuclei (%) (U2OS [1]; [14]): 22%
Population Tubulin-Different-Phenotype (%) (U2OS [1]; [14]): 66%
Total Cell Count (U2OS [1]; [14]): 82
Growth Rate (Fibroblast; [15]): 0
Growth Rate (Fibroblast; [16]): 0
Growth Rate (Fibroblast; [17]): 0
Growth Rate (Fibroblast; [18]): 0
Growth Rate (U2OS [2]; [15]): 0
Growth Rate (U2OS [2]; [16]): 0
Growth Rate (U2OS [2]; [17]): 0
Growth Rate (U2OS [2]; [18]): 0
Growth Rate (HEK-293T; 0 h, replicate number 2, timepoint 0 hours): 1
Growth Rate (HEK-293T; [15]): 0
Growth Rate (HEK-293T; [16]): 0
Growth Rate (HEK-293T; [17]): 0
Growth Rate (HEK-293T; [18]): 0
